# Screening results from PubChem BioAssay.
# DNA FID counter-1 = fluorescent intercalator displacement, NS3 helicase counter-screen | 290,000 tested, 0.17% active | DNA fluorescent intercalator displacement, fluorescence | inhibition, % at 7.9 µM | AID 1845;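 note: 0% = vehicle and 100% = reference compound; higher means more ethidium bromide displaced from hairpin DNA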
# PP1 counter = PP1-alpha (human) inhibition in PP5 counter-screen | P62136 | purified PP1alpha, OMFP fluorescence | inhibition, % at 6.7 µM | 320,000 tested, 0.9% active | AID 2235;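 active = inhibition above the mean inhibition of all tested compounds plus 3 SD, computed separately for each screening campaign, cut at about 15% in these data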
# Target sequence (P62136 whole entry, looked up): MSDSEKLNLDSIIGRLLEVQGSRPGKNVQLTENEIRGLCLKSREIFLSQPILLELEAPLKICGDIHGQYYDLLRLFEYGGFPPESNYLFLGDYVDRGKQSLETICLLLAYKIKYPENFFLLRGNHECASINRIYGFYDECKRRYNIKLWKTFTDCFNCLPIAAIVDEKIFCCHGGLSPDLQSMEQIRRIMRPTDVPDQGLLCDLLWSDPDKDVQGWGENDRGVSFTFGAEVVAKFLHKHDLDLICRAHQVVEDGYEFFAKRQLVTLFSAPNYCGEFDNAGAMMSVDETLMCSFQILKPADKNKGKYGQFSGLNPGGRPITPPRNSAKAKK
# HIF activator = HIF pathway transcriptional activation; 300,000 tested, 0.32% active; activation, % at 7.5 µM (by protocol); U2OS HRE-luciferase reporter, luminescence; normalized: DMSO 0%, desferrioxamine 100%;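 active = mean activation of at least 10% of the iron chelator positive control signal, with at least half of replicates also reaching 10%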
# PP5 inh = blocks human protein phosphatase 5 activity. purified PP5c, OMFP substrate fluorescence. inhibition, % at 6.7 µM. 320,000 tested, 0.18% active;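 active = inhibition above the campaign's mean inhibition across all tested compounds plus 3 SD, cut at about 9.5% in these data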;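 note: 0% = DMSO only and 100% = 100 µM cantharidin control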
# NS3 helicase inh = blocks Hepatitis C virus NS3 helicase unwinding; NS3 helicase DNA unwinding, Cy5 molecular beacon fluorescence; inhibition, % at 10.9 µM; 290,000 tested, 0.56% active; AID 1800;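 active = inhibition above the mean of all tested compounds plus 3 SD, set per campaign, cut at about 35% in these data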;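 note: 0% = DMSO wells and 100% = thioflavine S control wells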
#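 Measured by: Cy5 fluorescence, 0 and 60 min reads / Assay system: NS3 helicase fragment of HCV / Control set: low DMSO, high thioflavine S at 110 µM / Times: 1 h reaction at 25 °C, ATP-initiated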
# NS3 helicase cf = confirmation of Hepatitis C virus NS3 helicase inhibitors. shares compounds with NS3 helicase inh. NS3 helicase DNA unwinding, Cy5 molecular beacon fluorescence. inhibition, % at 10.9 µM. 1,600 tested, 31% active;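 active = inhibition above the mean of all tested compounds plus 3 SD, cutoff set per campaign, cut at about 36% in these data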
# DNA FID counter-2 = displaces DNA intercalator in HCV helicase counter-screen. shares compounds with NS3 helicase inh. DNA fluorescent intercalator displacement, fluorescence. inhibition, % at 7.9 µM. 1,600 tested, 4% active;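 note: 0% = vehicle and 100% = reference compound; higher means more displacement of ethidium bromide from the DNA hairpin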
# FID counter DR = counter-screen for HCV NS3 helicase inhibitors: DNA intercalator displacement dose response | fluorescent intercalator displacement from DNA, fluorescence | IC50, µM | shares compounds with NS3 helicase inh | 120 tested, under 10 active; call rule not given here
# An asterisk follows results filed as active; x = not tested or not shown. Only some compounds are listed: those with a hit (about 1.9% of all), similar ones and a draw of the others. Cut-off read from the data, not from the text of the source, unless noted: active = inhibition above about 37%; inactive = the rest.
SMILES,DNA FID counter-1,PP1 counter,HIF activator,PP5 inh,NS3 helicase inh,NS3 helicase cf,DNA FID counter-2,others
O=C1NC(=O)N(Cc2ccccc2)C(=O)/C1=C\c1ccco1,-17,0,-1,0,39*,20,24,
O=C1NC(=O)C(=Cc2ccc(-c3ccccc3[N+](=O)[O-])o2)C(=O)N1,5,-4,0,3,45*,-22,20,
CCCCN1C(=O)/C(=C\c2ccco2)C(=O)N(CCc2ccccc2)C1=O,-28,10,0,1,38*,69*,15,
COc1ccc(C(c2ccc(OC)cc2)C(Cl)(Cl)Cl)cc1,x,-1,x,3,x,x,x,
Cn1cccc1/C=C1/C(=O)NC(=O)N(Cc2ccccc2)C1=O,-23,2,-1,0,18,x,x,
Cc1ccccc1-n1c(O)c(C=Nc2ccc(N(C)C)cc2)c(=O)[nH]c1=O,-20,2,0,2,43*,-12,-14,
Cn1cccc1/C=C1/C(=O)NC(=O)N(Cc2ccc(F)cc2)C1=O,-11,0,0,-3,33,x,x,
CCCCn1c(NS(=O)(=O)c2ccccc2)c(C(=O)OCC)c2nc3ccccc3nc21,-31,4,-44,9,37*,58*,-39,
O=c1[nH]c(=S)n(CCC2=CCCCC2)c(O)c1/C=N/N1CCOCC1,-17,-1,0,1,41*,-8,11,
Cc1ccc(N2C(=O)NC(=O)/C(=C/C=C/c3ccco3)C2=O)cc1,-23,1,1,1,39*,-8,6,
COC(=O)C1=C(c2cccc(C#N)c2)C[C@@H]2CC[C@H]1N2C(=O)NCC1CC1,x,-3,x,2,x,x,x,
O=C(/C=C/c1ccc(F)cc1)NC(=S)N1C[C@H]2C[C@H](C1)c1cccc(=O)n1C2,-10,-4,0,-1,-2,x,x,
CCN(CC)C(=O)c1ccc2c(c1)C1C=CCC1C(C(=O)O)N2 (centres undefined),-35,x,0,x,42*,86*,-3,
O=C(O)Cn1cc(/C=C2\C(=O)NC(=O)N(c3ccc(Br)cc3)C2=O)c2ccccc21,-12,4,2,0,49*,28,-8,
c1ccc2nc(N3CCNCC3)ccc2c1,x,-3,x,3,x,x,x,
Cc1cc(/C=C2/C(=O)NC(=O)N(Cc3ccco3)C2=O)c(C)n1-c1ccccc1O,-21,4,0,2,49*,-17,11,
COC(=O)C1=C(c2c(C)noc2C)C[C@@H]2CC[C@H]1N2C(=O)NCc1ccc(C(F)(F)F)cc1,x,-1,x,1,x,x,x,
O=C(O)c1ccccc1-c1ccc(C=C2C(=O)N(c3ccccc3)C(=S)N(c3ccccc3)C2=O)o1,-20,6,3,1,42*,69*,9,
CCN(CC)C(=O)c1ccc(N(Cc2ccccc2)S(C)(=O)=O)cc1,-20,x,-1,x,-3,x,x,
O=C1NC(=O)N(Cc2ccco2)C(=O)/C1=C/c1cccn1CCOc1ccccc1Cl,-19,14,-1,1,43*,2,-1,
Cn1cccc1/C=C1\C(=O)NC(=O)N(Cc2ccccc2)C1=O,-25,-1,0,-2,13,x,x,
O=C1NC(=S)NC(=O)C1=Cc1ccc(Br)s1,6,-2,-10,3,45*,56*,8,
COC(=O)C1=C(c2ccc(F)cc2OCc2ccccc2)C[C@@H]2CC[C@H]1N2C(=O)NCc1ccc2c(c1)OCO2,x,11,x,2,x,x,x,
O=C(O)c1ccccc1NC(=O)N1C[C@H]2C[C@@H](C1)c1cccc(=O)n1C2,1,-6,0,5,42*,-9,8,
COC(=O)c1ccccc1NC(=O)N1C[C@@H]2C[C@@H](C1)c1cccc(=O)n1C2,-2,-1,0,3,10,x,x,
SMILES,DNA FID counter-1,PP1 counter,HIF activator,PP5 inh,NS3 helicase inh,NS3 helicase cf,DNA FID counter-2,others
CCCCN1C(=O)/C(=C/c2ccc(N(C)C)cc2)C(=O)N(Cc2ccco2)C1=O,-28,7,0,0,26,x,x,
CNS(=O)(=O)c1ccc(-c2ccc(C=C3C(=O)NC(=O)NC3=O)o2)cc1,0,0,0,1,45*,-28,6,
COc1ccc(CN2C(=O)NC(=O)/C(=C/c3ccoc3)C2=O)cc1,-20,-6,0,2,54*,17,15,
CN(C)c1ccc(N=Cc2c(O)n(CCC3=CCCCC3)c(=O)[nH]c2=O)cc1,2,-1,0,4,40*,-1,-8,
CC(C)c1ccc(-n2c(O)c(/C=N/NC(=O)c3ccccc3O)c(=O)[nH]c2=S)cc1,-30,10,0,-1,74*,74*,21,
CN1[C@@H]2CC[C@H]1CC(OC1c3ccccc3CCc3ccccc31)C2 (some centres undefined),x,4,x,0,x,x,x,
CCCCN1C(=O)/C(=C/C=C/c2ccco2)C(=O)NC1=S,-11,x,0,x,62*,57*,24,
CC1(C)CC[C@]2(C)CC[C@]3(C)C4C[C@@H]5OO[C@@]6(O5)C(CCCC6(C)C)[C@]4(C)CC[C@@]3(C)C2C1 (some centres undefined),x,-1,x,4,x,x,x,
COc1ccc(CN2C(=O)NC(=O)/C(=C/c3cc(OC)c(OC)c(OC)c3)C2=O)cc1,-26,-1,0,1,4,x,x,
Cc1cccc(N=Cc2c(O)n(-c3ccccc3C)c(=O)[nH]c2=O)c1,-15,-2,-1,0,6,x,x,
CCN(CC)c1ccc(N=Cc2c(O)n(CCC3=CCCCC3)c(=O)[nH]c2=O)cc1,5,1,-1,4,5,x,x,
Cc1cc(C)cc(N2C(=O)NC(=O)/C(=C\C=C\c3ccco3)C2=O)c1,-25,7,2,3,54*,24,6,
CC1=C2[C@@H]3OC(=O)[C@H](C)C3CC[C@@]2(C)C=CC1=O (some centres undefined),-1,-2,-3,1,0,x,x,
CCOC(=O)c1c(N)n(CCN2CCCCC2)c2nc3ccccc3nc12,18,0,0,-1,1,x,x,
Cc1cc(OCC(=O)NCc2ccc(S(N)(=O)=O)cc2)c2c3c(c(=O)oc2c1)CCC3,-25,-1,0,2,11,x,x,
O=C1NC(=O)N(c2ccccc2)C(=O)/C1=C\c1ccc([N+](=O)[O-])s1,-10,0,0,2,41*,50*,11,FID counter DR=>79
Clc1cc(Cl)c(-c2cc(Cl)c(Cl)cc2Cl)cc1Cl,x,2,x,3,x,x,x,
CCOc1ccc(N2C(=O)/C(=C/c3ccco3)C(=O)NC2=S)cc1,-24,5,0,1,30,x,x,
Cn1cccc1/C=C1/C(=O)NC(=S)N(Cc2ccc(F)cc2)C1=O,-9,14,-1,1,45*,78*,18,
